Results reported in ChEMBL document CHEMBL1122233, “Antihypertensive 9-substituted 1-oxa-4,9-diazaspiro[5.5]undecan-3-ones” (J Med Chem, 1983).

How the values were obtained:
[1] = tested on: Rattus norvegicus; test: Percentage fall in systolic blood pressure after 2 hours at 12.5 mg/kg given perorally; assay type: functional, Artery; settings: route oral
Outline: (§1)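 Male Okamoto-Aoki SHR, four per group, with a concurrent vehicle control group. Oral dosing in water (0.1 mL/10 g) on two consecutive mornings. After the day-2 dose, rats were restrained in a 30 °C chamber. Tail-cuff systolic pressure was taken at 1-4 h from four traces per rat. Result is % decrease versus control mean, by 1-tailed t test, p ≤ 0.05.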

[2] = tested on: Rattus norvegicus; test: (§2) Percentage fall in systolic blood pressure after 4 hours at 12.5 mg/kg given perorally; assay type: functional, organism-based; design: dose 12.5 mg/kg; settings: Artery; outline: as §1
[3] = tested on: Rattus norvegicus; test: (§3) Percentage fall in systolic blood pressure after 1 hr at 12.5 mg/kg given perorally; assay type: functional, Artery; settings: route oral; outline: as §1
[4] = tested on: Rattus norvegicus; test: (§4) Percentage fall in systolic blood pressure after 1 hr at 50 mg/kg given perorally; assay type: functional, Artery; settings: route oral; outline: as §1
[5] = tested on: Rattus norvegicus; test: (§5) Percentage fall in systolic blood pressure after 3 hours at 50 mg/kg given perorally; assay type: functional, Artery; settings: route oral; outline: as §1
[6] = tested on: Rattus norvegicus; test: (§6) Percentage fall in systolic blood pressure after 3 hours at 12.5 mg/kg given perorally; assay type: functional, organism-based; design: dose 12.5 mg/kg; settings: Artery; outline: as §1
[7] = tested on: Rattus norvegicus; test: (§7) Percentage fall in systolic blood pressure after 4 hours at 50 mg/kg given perorally; assay type: functional, Artery; settings: route oral; outline: as §1
[8] = tested on: Rattus norvegicus; test: (§8) Percentage fall in systolic blood pressure after 2 hours at 50 mg/kg given perorally; assay type: functional, Artery; settings: route oral; outline: as §1
[9] = tested on: Rattus norvegicus; test: as §8; assay type: functional, organism-based; design: dose 50 mg/kg; settings: Artery; outline: as §1
[10] = tested on: Rattus norvegicus; test: as §7; assay type: functional, organism-based; design: dose 50 mg/kg; settings: Artery; outline: as §1
[11] = tested on: Rattus norvegicus; test: as §5; assay type: functional, organism-based; design: dose 50 mg/kg; settings: Artery; outline: as §1
[12] = tested on: Rattus norvegicus; test: as §4; assay type: functional, organism-based; design: dose 50 mg/kg; settings: Artery
Outline: (§9)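 Male Okamoto-Aoki spontaneously hypertensive rats, trained, in groups of four matched for mean systolic pressure; five treated groups and one vehicle control run concurrently. Oral dosing in water (solution or suspension, 0.1 mL/10 g) on two consecutive mornings. On day 2, rats were restrained at 30.0 ± 1.0 °C and tail-cuff systolic pressure recorded at 1–4 h; percent fall versus control, 1-tail t test, p ≤ 0.05.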

[13] = tested on: Rattus norvegicus; test: as §3; assay type: functional, organism-based; design: dose 12.5 mg/kg; settings: Artery; outline: as §9
[14] = tested on: Rattus norvegicus; test: Percentage fall in systolic blood pressure after 3 hr at 12.5 mg/kg given perorally; assay type: functional, organism-based; design: dose 12.5 mg/kg; settings: Artery; outline: as §9
[15] = tested on: Rattus norvegicus; test: (§10) Percentage fall in systolic blood pressure after 4 hr at 12.5 mg/kg given perorally; assay type: functional, organism-based; design: dose 12.5 mg/kg; settings: Artery; outline: as §9
[16] = tested on: Rattus norvegicus; test: Percentage fall in systolic blood pressure after 2 hr at 12.5 mg/kg given perorally; assay type: functional, organism-based; design: dose 12.5 mg/kg; settings: Artery; outline: as §9
[17] = tested on: Rattus norvegicus; test: as §7; assay type: functional, organism-based; design: dose 50 mg/kg; settings: Artery; outline: as §9; remark: listed apart in the source
[18] = tested on: Rattus norvegicus; test: as §2; assay type: functional, Artery; settings: route oral; outline: as §1
[19] = tested on: Rattus norvegicus; test: as §6; assay type: functional, Artery; settings: route oral; outline: as §1
[20] = tested on: Rattus norvegicus; test: Percentage fall in systolic blood pressure after 3 hours at 25 mg/kg given perorally; assay type: functional, Artery; settings: route oral; outline: as §9
[21] = tested on: Rattus norvegicus; test: Percentage fall in systolic blood pressure after 4 hours at 25 mg/kg given perorally; assay type: functional, Artery; settings: route oral; outline: as §9
[22] = tested on: Rattus norvegicus; test: Percentage fall in systolic blood pressure after 2 hours at 25 mg/kg given perorally; assay type: functional, Artery; settings: route oral; outline: as §9
[23] = tested on: Rattus norvegicus; test: Percentage fall in systolic blood pressure after 1 hr at 25 mg/kg given perorally; assay type: functional, Artery; settings: route oral; outline: as §9
[24] = tested on: Rattus norvegicus; test: Percentage fall in systolic blood pressure after 2 hr at 25 mg/kg given perorally; assay type: functional, Artery; settings: route oral; outline: as §9
[25] = tested on: Rattus norvegicus; test: Percentage fall in systolic blood pressure after 3 hr at 25 mg/kg given perorally; assay type: functional, Artery; settings: route oral; outline: as §9
[26] = tested on: Rattus norvegicus; test: as §10; assay type: functional, Artery; settings: route oral; outline: as §9
[27] = tested on: Rattus norvegicus; test: Percentage fall in systolic blood pressure after 4 hr at 25 mg/kg given perorally; assay type: functional, Artery; settings: route oral; outline: as §9

Compound	Decrease in SBP [4]	Decrease in SBP [5]	Decrease in SBP [7]	Decrease in SBP [8]	Decrease in SBP [10]	Decrease in SBP [11]	also measured
CCC1NC(=O)COC12CCN(CCc1c[nH]c3ccccc13)CC2 (stereo not drawn)	40%	41%	43%	54%			Decrease in SBP [1]: 25%; Decrease in SBP [2]: Not significant; Decrease in SBP [3]: 21%; Decrease in SBP [6]: Not significant
COCC(=O)NCC1CCN(CCc2c[nH]c3ccccc23)CC1	20%	13%	26%	18%			
CCC1OC2(CCN(CCc3c[nH]c4ccccc34)CC2)CN(C)C1=O (stereo not drawn)	16%				Not significant	Not significant	Decrease in SBP [9]: Not significant
O=C(NCC1CCN(CCc2c[nH]c3ccccc23)CC1)c1ccccc1		30%	32%	27%			Decrease in SBP [12]: Not significant
COc1ccc(CCN2CCC3(CC2)CNC(=O)CO3)cc1							Decrease in SBP [13]: Not significant; Decrease in SBP [14]: Not significant; Decrease in SBP [15]: Not significant; Decrease in SBP [16]: Not significant
O=C1COC2(CCN(CC(O)c3ccccc3)CC2)CN1 (stereo not drawn)						Not significant	Decrease in SBP [9]: Not significant; Decrease in SBP [17]: Not significant; Decrease in SBP [12]: Not significant
CC1OC2(CCN(CCc3c[nH]c4ccccc34)CC2)CN(C)C1=O (stereo not drawn)	32%				Not significant	Not significant	Decrease in SBP [9]: Not significant
COC1(CNC(C)=O)CCN(CCc2c[nH]c3ccccc23)CC1	17%				Not significant	Not significant	Decrease in SBP [9]: Not significant
CN1CC2(CCN(CCc3c[nH]c4ccccc34)CC2)OCC1=O	50%	34%	26%	44%			Decrease in SBP [1]: 19%; Decrease in SBP [3]: 25%; Decrease in SBP [18]: 17%; Decrease in SBP [19]: 20%
NCC1CCN(CCc2c[nH]c3ccccc23)CC1	20%		20%	24%		Not significant	
CCN1CC2(CCN(CCc3c[nH]c4ccccc34)CC2)OCC1=O	55%	28%	42%	33%			Decrease in SBP [1]: 33%; Decrease in SBP [3]: 22%; Decrease in SBP [18]: 21%; Decrease in SBP [19]: 30%
O=C1COC2(CCN(CCc3ccc(F)cc3)CC2)CN1							Decrease in SBP [13]: Not significant; Decrease in SBP [14]: Not significant; Decrease in SBP [15]: Not significant; Decrease in SBP [16]: Not significant
COc1ccc(CCN2CCC3(CC2)CNC(=O)CO3)cc1OC					Not significant	Not significant	Decrease in SBP [9]: Not significant; Decrease in SBP [12]: Not significant
COc1cc2c(cc1OC)[C@@H]1C[C@@]3(CCN1CC2)CN(C)C(=O)CO3					Not significant	Not significant	Decrease in SBP [9]: Not significant; Decrease in SBP [12]: Not significant
O=C1COC2(CCN(CCc3c[nH]c4ccccc34)CC2)CN1Cc1ccccc1	18%				Not significant	Not significant	Decrease in SBP [9]: Not significant
O=C1COC2(CCN(CCc3ccc(Cl)cc3)CC2)CN1							Decrease in SBP [13]: Not significant; Decrease in SBP [14]: Not significant; Decrease in SBP [15]: Not significant; Decrease in SBP [16]: Not significant
O=C1COC2(CCN(CCCOc3ccccc3)CC2)CN1							Decrease in SBP [13]: Not significant; Decrease in SBP [14]: Not significant; Decrease in SBP [15]: Not significant; Decrease in SBP [16]: Not significant
O=C1COC2(CCN(CCc3c[nH]c4ccccc34)CC2)CN1c1cccc(F)c1							Decrease in SBP [20]: 22%; Decrease in SBP [21]: 18%; Decrease in SBP [22]: 31%; Decrease in SBP [23]: 29%

Compound	Decrease in SBP [4]	Decrease in SBP [5]	Decrease in SBP [7]	Decrease in SBP [8]	Decrease in SBP [10]	Decrease in SBP [11]	also measured
CC1NC(=O)COC12CCN(CCc1c[nH]c3ccccc13)CC2 (stereo not drawn)	56%	41%	50%	48%			Decrease in SBP [1]: 36%; Decrease in SBP [2]: Not significant; Decrease in SBP [3]: 24%; Decrease in SBP [19]: 24%
COC1(CNC(=O)c2ccccc2)CCN(CCc2c[nH]c3ccccc23)CC1	30%	22%		28%	Not significant		
CCN1CC2(CCN(CCCC(=O)c3ccc(F)cc3)CC2)OCC1=O							Decrease in SBP [20]: 27%; Decrease in SBP [21]: 13%; Decrease in SBP [22]: 31%; Decrease in SBP [23]: 35%
CCC(=O)NCC1CCN(CCc2c[nH]c3ccccc23)CC1	23%	15%		23%	Not significant		
CN1CC2(CCN(CC(O)C3COc4ccccc4O3)CC2)OCC1=O (stereo in doubt; 60)							Decrease in SBP ([24]; 25 mg/kg): 33%; Decrease in SBP ([25]; 25 mg/kg): 17%; Decrease in SBP [23]: 41%
O=C1COC2(CCN(CCc3c[nH]c4ccccc34)CC2)C(c2ccccc2)N1 (stereo not drawn)	21%			19%	Not significant	Not significant	
CN1CC2(CCN(CC(O)C3COc4ccccc4O3)CC2)OCC1=O (stereo in doubt; 61)							Decrease in SBP [14]: Not significant
CC1N(C)C(=O)COC12CCN(CCc1c[nH]c3ccccc13)CC2 (stereo not drawn)	29%			22%	Not significant	Not significant	
CC(=O)NCC1CCN(CCc2c[nH]c3ccccc23)CC1	30%	15%	26%	26%			
O=C1COC2(CCN(CCCC(=O)c3ccc(F)cc3)CC2)CN1							Decrease in SBP [24]: 33%; Decrease in SBP [25]: 29%; Decrease in SBP [26]: 18%; Decrease in SBP [13]: Not significant; Decrease in SBP [14]: Not significant; Decrease in SBP [27]: 30%; Decrease in SBP [23]: 50%; Decrease in SBP [16]: Not significant
CC1OC2(CCN(CCc3c[nH]c4ccccc34)CC2)CNC1=O (stereo not drawn)	30%	21%	26%	36%			
O=C1COC2(CCN(CCC(=O)c3ccc(F)cc3)CC2)CN1							Decrease in SBP [21]: 20%; Decrease in SBP [22]: 24%; Decrease in SBP [23]: 27%
CCCN1CC2(CCN(CCc3c[nH]c4ccccc34)CC2)OCC1=O	47%	22%	39%	22%			Decrease in SBP [1]: 26%; Decrease in SBP [3]: 18%; Decrease in SBP [18]: 16%; Decrease in SBP [19]: 24%
CCC1N(C)C(=O)COC12CCN(CCc1c[nH]c3ccccc13)CC2 (stereo not drawn)					Not significant	Not significant	Decrease in SBP [9]: Not significant; Decrease in SBP [12]: Not significant
O=C1COC2(CCN(C3CCc4ccccc4C3)CC2)CN1 (stereo not drawn)	28%	23%	20%	24%			
CCC1NC(=O)COC12CCN(CC(O)C1COc3ccccc3O1)CC2 (stereo not drawn)	40%	36%	26%	44%			
CCN1C(=O)COC2(CCN(CCc3c[nH]c4ccccc34)CC2)C1C (stereo not drawn)	20%				Not significant	Not significant	Decrease in SBP [9]: Not significant
CCC1OC2(CCN(CCc3c[nH]c4ccccc34)CC2)CNC1=O (stereo not drawn)	26%	15%		23%	Not significant		
